Assay results reported in ChEMBL document CHEMBL4049413, “High-content screen using zebrafish (Danio rerio) embryos identifies a novel kinase activator and inhibitor” (Bioorg Med Chem Lett, 2017).
Activity calls are given as the source filed them. The rule behind the calls is not given here.

Tests used:
Danio rerio [1] = species on record: Danio rerio; assay: Induction of morphological changes in 6 hrs post fertilized zebra fish embryo assessed as defect in notochord development up to 200 uM by microscopic method; format: functional
In short: (§1)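 Embryos staged and placed in 12-well plates in E3 medium with 1% DMSO within 6 hpf, ~30 embryos per well. Continuous exposure from 6–30 hpf at varied concentrations up to 200 uM. For the timing window, 100 uM exposure began at different developmental times and all embryos were scored at 30 hpf. Notochord, somite and tail phenotypes were scored by microscopy.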

Albumin = Albumin (Bos taurus, UniProt P02769); assay: Binding affinity to bovine serum albumin by tryptophan quenching based HTS assay; format: ADME
Albumin, sequence (P02769 whole entry): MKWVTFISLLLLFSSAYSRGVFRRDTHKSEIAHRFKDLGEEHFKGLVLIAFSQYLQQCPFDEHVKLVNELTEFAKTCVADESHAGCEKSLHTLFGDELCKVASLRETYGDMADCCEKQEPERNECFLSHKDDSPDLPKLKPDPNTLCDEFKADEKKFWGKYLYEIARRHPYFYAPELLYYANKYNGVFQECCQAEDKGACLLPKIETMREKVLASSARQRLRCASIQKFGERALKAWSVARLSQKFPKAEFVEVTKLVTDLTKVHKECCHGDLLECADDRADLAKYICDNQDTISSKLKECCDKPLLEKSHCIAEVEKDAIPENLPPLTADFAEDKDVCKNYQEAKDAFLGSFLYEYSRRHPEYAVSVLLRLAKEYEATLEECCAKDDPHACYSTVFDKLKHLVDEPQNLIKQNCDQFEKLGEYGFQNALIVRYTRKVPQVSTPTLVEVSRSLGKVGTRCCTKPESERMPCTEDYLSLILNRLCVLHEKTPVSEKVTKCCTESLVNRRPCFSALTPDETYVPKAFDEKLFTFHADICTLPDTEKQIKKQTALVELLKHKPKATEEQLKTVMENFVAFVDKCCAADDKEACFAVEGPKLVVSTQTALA
In short: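 Bovine serum albumin binding screened in HTS format by quenching of intrinsic BSA tryptophan fluorescence, Ex/Em 280/340 nm; IC50 derived from the quenching response.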

Danio rerio [2] = species on record: Danio rerio; assay: Induction of morphological changes in 6 hrs post fertilized zebra fish embryo assessed as defect in tail musculature by measuring downward c-bend of body axis up to 200 uM by microscopic method; format: functional; in short: as §1
[3] = target: Death-associated protein kinase 3 (Homo sapiens) (UniProt O43293); assay: Activation of human DAPK3 using KKLNRTLSFAEPG as substrate in presence of [gamma-33P]-ATP
Death-associated protein kinase 3 (Homo sapiens), sequence (O43293 whole entry, looked up): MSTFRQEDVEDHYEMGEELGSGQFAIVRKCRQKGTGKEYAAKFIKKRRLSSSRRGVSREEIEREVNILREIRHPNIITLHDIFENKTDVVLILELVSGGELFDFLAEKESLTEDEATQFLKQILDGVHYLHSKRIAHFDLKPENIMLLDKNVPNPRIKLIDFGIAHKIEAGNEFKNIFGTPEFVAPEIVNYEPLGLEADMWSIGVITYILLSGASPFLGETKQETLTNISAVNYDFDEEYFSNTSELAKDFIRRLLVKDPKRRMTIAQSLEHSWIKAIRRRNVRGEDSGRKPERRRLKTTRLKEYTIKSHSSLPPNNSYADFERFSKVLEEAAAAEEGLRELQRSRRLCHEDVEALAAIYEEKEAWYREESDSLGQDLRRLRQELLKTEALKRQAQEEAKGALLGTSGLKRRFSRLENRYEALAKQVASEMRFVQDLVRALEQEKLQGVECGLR

Danio rerio [4] = species on record: Danio rerio; assay: Induction of morphological changes in 22 hrs post fertilized zebra fish embryo at 100 uM by microscopic method; format: functional; in short: as §1
Danio rerio [5] = species on record: Danio rerio; assay: Induction of morphological changes in 30 hrs post fertilized zebra fish embryo assessed as defect in notochord development up to 200 uM by microscopic method; format: functional; in short: as §1
[6] = target: Serine/threonine-protein kinase pim-3 (Homo sapiens, UniProt Q86V86); assay: Inhibition of human PIM3 using RSRHSSYPAGT as substrate in presence of [gamma-33P]-ATP
Danio rerio [7] = species on record: Danio rerio; assay: Induction of morphological changes in 14 hrs post fertilized zebra fish embryo assessed as defect in notochord development at 100 uM by microscopic method; format: functional; in short: as §1
Danio rerio [8] = species on record: Danio rerio; assay: Induction of morphological changes in 6 to 14 hrs post fertilized zebra fish embryo assessed as defect in notochord development at 100 uM by microscopic method; format: functional; in short: as §1
Danio rerio [9] = species on record: Danio rerio; assay: Toxicity in 6 to 30 hrs post fertilized zebra fish embryo assessed as death at 200 uM by microscopic method; details: zebrafish
In short: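 Staged zebrafish embryos placed in 12-well plates in E3 embryo medium within 6 hpf and exposed from 6 to 30 hpf in E3 with 1% DMSO, with or without compound, ~30 embryos per group (at most 30 per well). Wells were inspected under a dissecting microscope, and death was scored as loss of embryonic structure.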

[10] = target: Death-associated protein kinase 2 (Homo sapiens) (UniProt Q9UIK4); assay: Activation of human DAPK2 using KKLNRTLSFAEPG as substrate in presence of [gamma-33P]-ATP
Death-associated protein kinase 2 (Homo sapiens), sequence (Q9UIK4 whole entry, looked up): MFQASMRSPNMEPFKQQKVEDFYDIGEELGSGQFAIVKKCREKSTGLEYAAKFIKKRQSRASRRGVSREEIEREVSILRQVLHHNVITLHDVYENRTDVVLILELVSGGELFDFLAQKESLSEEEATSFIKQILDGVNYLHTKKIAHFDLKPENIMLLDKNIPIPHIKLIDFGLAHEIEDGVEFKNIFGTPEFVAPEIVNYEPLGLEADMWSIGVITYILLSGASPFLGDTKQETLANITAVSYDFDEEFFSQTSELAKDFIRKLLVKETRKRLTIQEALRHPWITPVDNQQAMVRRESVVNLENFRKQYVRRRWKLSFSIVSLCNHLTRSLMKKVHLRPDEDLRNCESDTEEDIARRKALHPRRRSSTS

[11] = target: Death-associated protein kinase 1 (Homo sapiens, UniProt P53355); assay: Activation of human DAPK1 using KKLNRTLSFAEPG as substrate in presence of [gamma-33P]-ATP
Death-associated protein kinase 1, sequence (P53355 whole entry): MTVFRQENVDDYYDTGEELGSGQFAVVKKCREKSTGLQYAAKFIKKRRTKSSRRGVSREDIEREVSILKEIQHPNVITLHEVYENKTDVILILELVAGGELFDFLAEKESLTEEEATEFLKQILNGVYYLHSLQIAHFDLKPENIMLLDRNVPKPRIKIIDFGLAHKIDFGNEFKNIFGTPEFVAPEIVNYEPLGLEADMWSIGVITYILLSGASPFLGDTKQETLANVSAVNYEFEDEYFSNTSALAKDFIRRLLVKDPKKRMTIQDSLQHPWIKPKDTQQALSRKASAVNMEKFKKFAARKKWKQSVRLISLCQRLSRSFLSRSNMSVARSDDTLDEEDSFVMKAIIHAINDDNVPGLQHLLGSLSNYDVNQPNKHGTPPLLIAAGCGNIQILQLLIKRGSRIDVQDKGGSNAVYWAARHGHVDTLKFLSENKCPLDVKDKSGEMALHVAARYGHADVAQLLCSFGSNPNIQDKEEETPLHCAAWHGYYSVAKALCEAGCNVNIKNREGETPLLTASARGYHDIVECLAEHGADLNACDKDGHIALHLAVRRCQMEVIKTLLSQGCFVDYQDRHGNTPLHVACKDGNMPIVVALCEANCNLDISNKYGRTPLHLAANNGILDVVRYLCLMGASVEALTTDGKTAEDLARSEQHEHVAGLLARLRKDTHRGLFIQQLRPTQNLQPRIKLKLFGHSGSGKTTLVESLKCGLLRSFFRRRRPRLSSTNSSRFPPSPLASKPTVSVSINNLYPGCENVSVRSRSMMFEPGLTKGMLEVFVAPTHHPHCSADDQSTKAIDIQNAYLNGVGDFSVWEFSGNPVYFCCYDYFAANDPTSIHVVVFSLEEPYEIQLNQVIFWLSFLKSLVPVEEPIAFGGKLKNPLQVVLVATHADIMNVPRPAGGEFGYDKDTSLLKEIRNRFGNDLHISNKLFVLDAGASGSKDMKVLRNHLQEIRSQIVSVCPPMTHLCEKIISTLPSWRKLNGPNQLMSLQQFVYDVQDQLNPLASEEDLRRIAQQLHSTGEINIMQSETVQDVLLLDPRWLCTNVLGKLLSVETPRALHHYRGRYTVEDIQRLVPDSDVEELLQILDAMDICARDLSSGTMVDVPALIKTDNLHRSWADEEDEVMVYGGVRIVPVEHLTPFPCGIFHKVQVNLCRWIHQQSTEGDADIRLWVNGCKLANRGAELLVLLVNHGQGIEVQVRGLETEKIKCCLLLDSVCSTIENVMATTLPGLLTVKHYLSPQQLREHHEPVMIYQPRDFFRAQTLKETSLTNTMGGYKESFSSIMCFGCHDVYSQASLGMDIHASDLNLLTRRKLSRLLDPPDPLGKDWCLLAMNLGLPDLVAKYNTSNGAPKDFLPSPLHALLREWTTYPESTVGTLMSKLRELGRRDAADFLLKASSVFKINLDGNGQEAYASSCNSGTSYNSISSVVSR

Danio rerio [12] = species on record: Danio rerio; assay: Induction of morphological changes in 6 to 14 hrs post fertilized zebra fish embryo assessed as defect in somite development at 100 uM by microscopic method; format: functional; in short: as §1
Danio rerio [13] = species on record: Danio rerio; assay: Induction of morphological changes in 30 hrs post fertilized zebra fish embryo assessed as defect in tail musculature by measuring downward c-bend of body axis up to 200 uM by microscopic method; format: functional; in short: as §1
Danio rerio [14] = species on record: Danio rerio; assay: Induction of morphological changes in 14 hrs post fertilized zebra fish embryo assessed as defect in somite development at 100 uM by microscopic method; format: functional; in short: as §1
[15] = target: Serine/threonine-protein kinase pim-2 (Homo sapiens) (UniProt Q9P1W9); assay: Inhibition of human PIM2 using RSRHSSYPAGT as substrate in presence of [gamma-33P]-ATP
Serine/threonine-protein kinase pim-2 (Homo sapiens), sequence (Q9P1W9 whole entry, looked up): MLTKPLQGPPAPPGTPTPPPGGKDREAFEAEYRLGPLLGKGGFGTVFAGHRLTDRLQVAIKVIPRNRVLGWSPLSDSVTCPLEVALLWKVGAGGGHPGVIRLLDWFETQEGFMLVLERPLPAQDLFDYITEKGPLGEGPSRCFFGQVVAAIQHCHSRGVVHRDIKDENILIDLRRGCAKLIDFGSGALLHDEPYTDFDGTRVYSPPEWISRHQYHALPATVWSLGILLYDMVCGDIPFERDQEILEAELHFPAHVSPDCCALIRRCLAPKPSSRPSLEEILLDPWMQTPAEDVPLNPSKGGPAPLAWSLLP

Homo sapiens = species on record: Homo sapiens; assay: Substrate activity at P-gp in human […] cells assessed as intracellular rhodamine123 accumulation at 50 uM after 2 hrs by fluorescence-based HTS assay; format: cell-based
In short: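 MDA-MB-231 breast cancer cells in 96-well plates were pretreated with compound for 2 h, then intracellular rhodamine 123 accumulation was measured by fluorescence (Ex/Em 485/528). Verapamil at 20 uM served as positive control.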

[16] = target: Serine/threonine-protein kinase pim-1 (Homo sapiens) (UniProt P11309); assay: Inhibition of human PIM1 using KKRNRTLTK as substrate in presence of [gamma-33P]-ATP
Serine/threonine-protein kinase pim-1 (Homo sapiens), sequence (P11309 whole entry, looked up): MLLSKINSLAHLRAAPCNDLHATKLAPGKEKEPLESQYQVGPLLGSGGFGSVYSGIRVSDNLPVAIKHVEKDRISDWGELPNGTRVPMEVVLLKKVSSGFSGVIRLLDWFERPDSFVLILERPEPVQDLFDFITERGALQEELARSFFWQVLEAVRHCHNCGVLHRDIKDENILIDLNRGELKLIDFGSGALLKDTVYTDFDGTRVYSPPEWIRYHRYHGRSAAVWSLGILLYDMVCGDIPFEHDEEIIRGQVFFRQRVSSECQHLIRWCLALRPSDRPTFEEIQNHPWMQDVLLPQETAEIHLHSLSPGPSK

Danio rerio [17] = species on record: Danio rerio; assay: Induction of morphological changes in 30 to 48 hrs post fertilized zebra fish embryo by microscopic method; format: functional

O=C(COc1cccc2ccccc12)Nc1cccc(C(=O)O)c1 was tested, and the Activity (Danio rerio [1]) was “Active”, the IC50 (Albumin) was 23.3 µM and the Activity (Danio rerio [2]) was “Active”. The Activity [3] was “inactive”, the Activity (Danio rerio [4]) was “inactive” and the Activity (Danio rerio [5]) was “inactive”. For the same compound, the IC50 [6] was 4.08 µM, the Activity (Danio rerio [7]) was “inactive” and the Activity (Danio rerio [8]) was “Active”. The Activity (Danio rerio [9]) was “Toxic”, the Activity [10] was “inactive” and the EC50 [11] was 39.5 µM. The Activity (Danio rerio [12]) was “Active”, the Activity (Danio rerio [13]) was “inactive” and the Activity (Danio rerio [14]) was “inactive”. For the same compound, the inhibition [15] was “inactive”, the Activity (Homo sapiens) was “inactive” and the inhibition [16] was “inactive”. For the same compound, the Activity (Danio rerio [17]) was “inactive”.
